Compound activity from PubChem.
TRPC6 act: mouse TRPC6 channel activators, primary screen, cell-based, HEK293, membrane potential dye. Short transient receptor potential channel 6 (Mus musculus), Q61143. HEK293-TRPC6 membrane potential dye fluorescence; active compounds read high. B-score at 10 µM. 310,000 compounds, 0.13% hits;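 active = B-score of the integrated fluorescence ratio above library mean plus 3 SD, and starting fluorescence ratio within library mean plus 5 SD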;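 note: higher score means more depolarization so channel activation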
Target sequence (Q61143 whole entry, looked up): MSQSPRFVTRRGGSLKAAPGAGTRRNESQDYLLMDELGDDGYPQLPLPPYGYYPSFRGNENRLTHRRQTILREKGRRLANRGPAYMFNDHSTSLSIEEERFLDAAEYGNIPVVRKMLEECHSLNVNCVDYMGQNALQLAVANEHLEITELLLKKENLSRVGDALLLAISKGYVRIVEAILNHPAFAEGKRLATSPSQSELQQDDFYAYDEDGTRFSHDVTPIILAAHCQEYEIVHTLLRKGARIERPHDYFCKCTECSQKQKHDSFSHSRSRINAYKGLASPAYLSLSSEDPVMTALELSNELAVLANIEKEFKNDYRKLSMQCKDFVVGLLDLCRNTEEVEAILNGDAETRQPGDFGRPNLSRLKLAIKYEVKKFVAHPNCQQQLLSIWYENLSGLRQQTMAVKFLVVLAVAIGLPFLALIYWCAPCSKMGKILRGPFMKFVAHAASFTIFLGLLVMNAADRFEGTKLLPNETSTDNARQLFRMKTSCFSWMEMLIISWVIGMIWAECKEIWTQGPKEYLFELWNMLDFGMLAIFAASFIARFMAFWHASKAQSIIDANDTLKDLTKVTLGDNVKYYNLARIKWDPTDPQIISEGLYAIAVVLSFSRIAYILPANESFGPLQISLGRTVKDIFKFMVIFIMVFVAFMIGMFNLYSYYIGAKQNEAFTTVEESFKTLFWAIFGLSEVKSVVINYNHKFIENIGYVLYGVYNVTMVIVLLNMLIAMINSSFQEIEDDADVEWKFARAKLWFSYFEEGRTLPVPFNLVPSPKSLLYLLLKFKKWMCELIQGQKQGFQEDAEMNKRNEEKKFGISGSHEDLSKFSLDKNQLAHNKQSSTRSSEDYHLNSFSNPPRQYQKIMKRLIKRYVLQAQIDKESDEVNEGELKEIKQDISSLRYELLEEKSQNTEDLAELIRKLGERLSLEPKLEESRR
TRPC4 PAM: positive allosteric modulators of TRPC4, primary screen, cell-based, mouse TRPC4beta, HEK293 mu-opioid, Fluo-4 calcium. 310,000 compounds, 0.42% hits. DAMGO EC20, Fluo-4 Ca2+ flux; active compounds read high. AID 2227, 2009. B-score at 10 µM;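 active = B-score of calcium response area above 5 SD of library B-scores, with initial fluorescence ratio within 5 SD of library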
TRPC6 inhibitor: mouse TRPC6 channel inhibitors, primary screen, cell-based, HEK293, membrane potential dye; Short transient receptor potential channel 6 (Mus musculus), Q61143; ACh-evoked depolarization; active compounds read low; B-score at 10 µM; 310,000 compounds, 1.1% hits;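 active = B-score under library mean minus 3 SD, initial fluorescence not abnormally high, positive integrated signal ratio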;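 note: B-score derived from integrated fluorescence ratio over the kinetic read; more negative B-score means stronger inhibition of depolarization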
TRPC4 act: activators of mouse TRPC4 channel, primary screen, Fluo4 calcium, HEK293 TRPC4beta/mu-opioid cells; Fluo4 calcium fluorescence; active compounds read high; Short transient receptor potential channel 4 (Mus musculus), Q9QUQ5; 310,000 compounds, 0.49% hits; B-score at 10 µM;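 active = B-score above 5 SD of library B-scores, and initial fluorescence ratio not above library mean plus 5 SD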;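 note: positive B-score marks a calcium rise read as TRPC4 activation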
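Test system: HEK293 cells stably co-expressing mouse TRPC4beta and mu-opioid receptor | Schedule: Fluo4 dye loading 45 min at room temperature, 110 s recording | Measured by: Kinetic Fluo4 calcium fluorescence, 5 s baseline at 1 Hz | Evaluation: B score of integrated ratio | Controls: Buffer (low) and maximal DAMGO (high)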
TRPC4 inh: inhibitors of mouse TRPC4 channel, primary screen, Fluo4 calcium, HEK293 TRPC4beta/mu-opioid cells | Short transient receptor potential channel 4 (Mus musculus), Q9QUQ5 | DAMGO-evoked Fluo4 calcium flux; active compounds read low | B-score at 10 µM | 300,000 compounds, 0.39% hits | AID 2247, 2010;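 active = B-score over 3 SD under the library average, no early fluorescence shift, positive overall ratio signal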
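Test system – stable TRPC4beta/mu-opioid receptor HEK293 cells · Probe or stimulus – DAMGO, a submaximal dose followed by a maximal one · Dosing – one concentration per compound · Signal – Fluo4 calcium fluorescence by kinetic imaging, 5 s 1 Hz baseline · Evaluation – per-well B score of integrated baseline-normalized Fluo4 ratio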
TRPC4 spec 2: second selectivity test of TRPC6 inhibitors: effect on mouse TRPC4 | HEK293 TRPC4/MOR, membrane potential dye fluorescence; channel activated by saturating DAMGO dose | shares compounds with TRPC6 inhibitor | 920 compounds, 42% hits | inhibition, % at 10 µM;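 active = compounds whose fluorescence signal differed from control wells by over 3 SD, either direction, in both duplicate plates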
TRPC4 spec: mouse TRPC4 modulation by TRPC6 hits, confirmation, selectivity assay for TRPC6 inhibitor project, cell-based, HEK293 TRPC4/mu-opioid, membrane potential dye; activity change, negative = inhibition, % at 10 µM; 920 compounds, 61% hits; membrane potential fluorescence; AID 2777, 2010; shares compounds with TRPC6 inhibitor;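 active = rise or fall in signal beyond 3 SD of buffer-only wells in both replicate plates, either sign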;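 note: integrated kinetic ratio of fluorescence range over baseline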
HEK293 MPD ctr 2-1: nonspecific membrane potential effects, parental HEK293, confirmation, counter-screen for TRPC6 inhibitor project, cell-based, second counter screen; shares compounds with TRPC6 inhibitor; parental HEK293 membrane potential dye fluorescence; maximal acetylcholine challenge after compound addition; signal change vs control, % at 10 µM; 920 compounds, 31% hits; AID 2779, 2010;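 active = membrane potential signal moving either way by over 3 SD of the maximum-effect control, in both duplicate plates, meaning non-specific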
HEK293 MPD ctr-1: membrane potential modulation in parental HEK293, confirmation, counter-screen for TRPC6 inhibitor project, cell-based; AID 2780, 2010; parental HEK293 membrane potential dye fluorescence; 920 compounds, 60% hits; membrane potential signal change, % at 10 µM; shares compounds with TRPC6 inhibitor;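 active = membrane potential signal shifting up or down by more than 3 SD of buffer-only wells, on both duplicate plates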
HEK293 MPD ctr-2: parental HEK293 membrane potential modulation, confirmation, counter-screen for TRPC6 modulator project, cell-based. shares compounds with TRPC6 inhibitor. membrane potential signal change, % at 10 µM. membrane potential dye fluorescence. 2,400 compounds, 51% hits;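 active = membrane potential signal moves up or down beyond 5 SD from buffer-only wells, on both duplicate plates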
HEK293 MPD ctr 2-2: parental HEK293 nonspecific activity of TRPC6 modulators, second screen; shares compounds with TRPC6 inhibitor; membrane potential dye fluorescence; after compound, maximal acetylcholine stimulation; inhibition, % at 10 µM; 2,400 compounds, 14% hits; AID 488926;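 active = membrane potential signal drops by more than 5 SD from the mean control signal, in both duplicate plates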
TRPC4 ctr mod: TRPC4 modulation by TRPC6 hit compounds, confirmation, selectivity assay for TRPC6 modulator project, cell-based, HEK293 TRPC4/mu-opioid, membrane potential dye, mouse; shares compounds with TRPC6 inhibitor; membrane potential fluorescence; percent change from control (negative = decrease, positive = increase), % at 10 µM; 2,400 compounds, 69% hits; AID 488927, 2010;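 active = membrane potential signal moved up or down beyond 5 SD of buffer control wells, in both duplicate plates, actives on both sides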
TRPC4 ctr inh 2: second check of whether TRPC6 modulators also affect mouse TRPC4. shares compounds with TRPC6 inhibitor. HEK293 TRPC4/mu-opioid, membrane potential dye fluorescence; stimulated with maximal-effect DAMGO. inhibition, % at 10 µM. 2,400 compounds, 55% hits. AID 488928;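 active = drop in membrane potential signal beyond 5 SD of the control wells in both duplicate plates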;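 note: TRPC4 counter screen for TRPC6 hits run under conditions tuned for TRPC6 not TRPC4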
TRPC6 inh conf: mouse TRPC6 channel inhibitors, confirmation, HEK293 cells, membrane potential dye, duplicate | shares compounds with TRPC6 inhibitor | ACh-evoked depolarization | inhibition, % at 10 µM | 3,300 compounds, 43% hits | AID 488960, 2010;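 active = fluorescence ratio falls more than 5 SD below the full-stimulation control mean, in both duplicate runs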;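 note: integrated fluorescence ratio of peak minus minimum over baseline after agonist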
TRPC6 act confirm: mouse TRPC6 channel activators, confirmation, HEK293 cells, membrane potential dye, duplicate; shares compounds with TRPC6 inhibitor; HEK293-TRPC6 membrane potential dye fluorescence, FDSS; activation, % at 10 µM; 2,800 compounds, 11% hits; AID 488961, 2010;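 active = ratio signal rise beyond 5 SD above unstimulated control wells' mean, seen in both duplicate runs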
Numbers stand for hits; i = inactive; nt = no result shown. Most compounds without a hit are left out; they make up all but 2.3% or so of the library.

SMILES | TRPC6 act | TRPC4 PAM | TRPC6 inhibitor | TRPC4 act | TRPC4 inh | HEK293 MPD ctr-2 | HEK293 MPD ctr 2-2 | TRPC4 ctr mod | TRPC4 ctr inh 2 | TRPC6 inh conf | TRPC6 act confirm | others
Cc1ccc(S(=O)(=O)/N=C2/NC(=O)/C(=C/c3cc([N+](=O)[O-])ccc3O)S2)cc1 | 62 | i | i | i | i | 390% | i | 66% | i | i | 280%
CCn1cc(C(=O)OCC(=O)N(C)C2CCS(=O)(=O)C2)c(=O)c2ccc(C)nc21 (stereo unspecified) | i | i | -5.4 | i | i | -269% | i | -54% | i | 60% | i
Cc1noc(C)c1C(=O)N(CC(C)C)c1nc2ccccc2s1 | i | i | i | i | i | nt | nt | nt | nt | nt | nt
CCOC(=O)c1ccc(NC(=S)NCc2ccco2)cc1 | i | i | -9.3 | i | i | nt | nt | nt | nt | i | i | TRPC4 spec 2=i;TRPC4 spec=i;HEK293 MPD ctr 2-1=i;HEK293 MPD ctr-1=i
COc1cc(NC2=Nc3cccc4cccc2c34)cc(OC)c1OC | i | i | -5.1 | i | i | i | i | i | 32% | i | i
CCOc1ccc(C(C(=O)NC2CCCC2)N(C(=O)c2snc(C(N)=O)c2N)c2cccc(O)c2)cc1 (stereo unspecified) | i | i | i | i | i | nt | nt | nt | nt | nt | nt
COc1cc(OC)cc(C(=O)NC(C(=O)N2CCc3ccccc3C2)C(C)C)c1 (stereo unspecified) | i | i | i | i | i | nt | nt | nt | nt | nt | nt
Cc1nnc(Nc2ccccn2)c2ccccc12 | i | i | -5.7 | i | i | -219% | 58% | -36% | 46% | 63% | i
Cc1ccc(N/C(N)=N/c2nc(C)cc(N3CCCCC3)n2)c(C)c1 | i | i | -8.9 | i | i | 339% | i | 74% | 66% | 82% | nt
CCn1cc(/C=C(\NC(=O)c2ccccc2)C(=O)NCCCN2CCOCC2)c2ccccc21 | i | i | i | i | i | nt | nt | nt | nt | nt | nt
CN1CCN(S(=O)(=O)c2ccc(-c3ccc(Cl)cc3)cc2)CC1 | i | i | i | i | i | nt | nt | nt | nt | nt | nt
COc1cc(CNCc2ccccn2)ccc1OCC(=O)NC1CCCCC1 | i | i | i | i | i | nt | nt | nt | nt | nt | nt
[O-]/[N+](=C/c1cccnc1)c1ccc(Br)cc1 | i | i | -6 | i | i | i | i | i | i | i | i
COc1ccc(-n2c(-c3ccc(Cl)cc3)c[n+]3c2CCc2ccccc2-3)cc1 | i | i | -5.1 | i | i | -123.0% | i | -17.0% | 42.5% | i | i
CCc1nc2oc3ccc(C)cc3c(=O)c2cc1C(=O)OC | i | i | i | i | i | nt | nt | nt | nt | nt | nt
Cc1oc(-c2ccccc2F)nc1CS(=O)CC(=O)NC1CC1 (stereo unspecified) | i | i | i | i | i | nt | nt | nt | nt | nt | nt
Cc1ccc(S(=O)(=O)NCCNC(=O)c2ccc(C)nc2)cc1 | i | i | -6.3 | i | i | i | i | i | i | i | nt
O=[N+]([O-])c1cccc2c(N3CCCC3)ccnc12 | i | i | -8.9 | i | i | -360% | 95% | -44% | 56% | 70% | i
CCOC(=O)N1CCN(C(=O)c2cc3cc(Cl)ccc3[nH]2)CC1 | i | i | -6.07 | i | i | i | i | i | i | i | i
O=C(C1CCCN(CCCc2ccccc2)C1)N1CCCCCC1 (stereo unspecified) | i | i | i | i | i | nt | nt | nt | nt | nt | nt
O=C1c2cnc3ncnn3c2CC2c3ccccc3CCN12 (stereo unspecified) | i | i | -5 | i | i | -105% | i | -20% | i | i | i
COc1ccc2c(c1)N(C)/C(=C1/SC(=NCc3ccccc3)N(c3ccccc3)C1=O)S2 | i | i | -6.5 | i | i | i | i | i | i | i | i
Cc1ccc(C)c(CS(=O)(=O)c2cn(CC(=O)N3CCCCC3)c3ccccc23)c1 | 12.4 | i | i | i | i | i | i | i | i | nt | 44.5%
CCN(CC)CCN(C(=O)c1ccc(C(=O)c2ccccc2)cc1)c1nc2c(OC)cccc2s1 | i | i | i | i | i | nt | nt | nt | nt | nt | nt
COc1cc2c(cc1OC)CN(CCC(C)c1ccc(Cl)cc1)CC2 (stereo unspecified) | i | i | i | i | i | nt | nt | nt | nt | nt | nt
Cc1cccc(NS(=O)(=O)c2cccc(C(=O)N3CCN(c4ccccn4)CC3)c2)c1 | i | i | -10.5 | i | i | nt | nt | nt | nt | 78.7% | nt | TRPC4 spec 2=i;TRPC4 spec=2.7%;HEK293 MPD ctr 2-1=220.5%;HEK293 MPD ctr-1=1.3%
O=S(=O)(c1cccc2cccnc12)N1CCCCC1 | i | i | i | i | i | nt | nt | nt | nt | nt | nt
CCOc1ccc2c(C)nc(NC3=NC(C)(C)C=C(C)N3)nc2c1 | i | i | -5.13 | i | -9 | i | i | i | i | i | i
N#Cc1c(-c2ccccc2)nc(SCC(=O)NC2CCCCC2)[nH]c1=O | i | i | i | i | i | nt | nt | nt | nt | nt | nt
COc1ccccc1N1CCN(Cc2ccc(O)c3ncccc23)CC1 | i | i | -7.6 | i | i | nt | nt | nt | nt | i | i | TRPC4 spec 2=i;TRPC4 spec=i;HEK293 MPD ctr 2-1=i;HEK293 MPD ctr-1=i
